In ChEMBL document CHEMBL4373727, “Thienopyrimidinone Derivatives That Inhibit Bacterial tRNA (Guanine37-N1)-Methyltransferase (TrmD) by Restructuring the Active Site with a Tyrosine-Flipping Mechanism” (J Med Chem, 2019):
Active and inactive are the calls of the source. Unless noted, the calls are words filed in the database; no cut-off is given here.

Tests used:
[1] = target: T1, tRNA (guanine-N(1)-)-methyltransferase (Pseudomonas aeruginosa (strain ATCC 15692 / DSM 22644 / CIP 104116 / JCM14847 / LMG 12228 / 1C / PRS 101 / PAO1)) (UniProt Q9HXQ1); experiment: Binding affinity to Pseudomonas aeruginosa tRNA (guanine(37)-N1)-methyltransferase (Leu5 to Asp25 residues) expressed in Escherichia coli BL21 (DE3) Rosetta T1R cells assessed as thermal stabilization of protein by measuring change in melting temperature at 0.1 mM by SYPRO orange based thermal shift assay
T1 sequence (whole entry): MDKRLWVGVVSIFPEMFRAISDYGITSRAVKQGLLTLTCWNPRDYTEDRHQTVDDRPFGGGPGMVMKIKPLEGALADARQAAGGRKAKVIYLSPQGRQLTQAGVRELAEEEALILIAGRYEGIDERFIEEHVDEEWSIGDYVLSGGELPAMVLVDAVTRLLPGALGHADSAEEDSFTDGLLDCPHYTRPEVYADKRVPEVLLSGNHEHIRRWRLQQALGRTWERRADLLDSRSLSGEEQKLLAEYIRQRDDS
Outline: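 Thermal shift: 4 μM TrmD with 5× SYPRO Orange and ligand in 50 mM Tris-HCl pH 8, 150 mM NaCl, 1 mM MgCl2, 1 mM DTT, 0.05% Tween-20. Buffer-only control. Heated from 25 to 95 °C in a real-time PCR instrument, and Tm taken as the unfolding midpoint. Ligand levels: SAH 2 mM, inhibitors 0.1 mM.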

[2] = test system: Erythrocyte; experiment: Hemolytic activity in human RBC at 100 uM measured after 1 hr; type: ADME, cell-based
Outline: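 Fresh human RBCs were PBS-washed and resuspended to OD600 24, then mixed 1:1 by volume with compound serially diluted in PBS. Incubated 1 h at 37 °C without shaking and centrifuged at 1000g for 15 min. Triton X-100 served as positive control. Run in triplicate.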

[3] = target: T1, tRNA (guanine-N(1)-)-methyltransferase (Pseudomonas aeruginosa (strain ATCC 15692 / DSM 22644 / CIP 104116 / JCM14847 / LMG 12228 / 1C / PRS 101 / PAO1)); experiment: (§1) Inhibition of Pseudomonas aeruginosa tRNA (guanine(37)-N1)-methyltransferase (Leu5 to Asp25 residues) expressed in Escherichia coli BL21 (DE3) Rosetta T1R cells assessed as reduction in S-adenosyl-L-homocysteine production up to 50 uM preincubated for 15 mins followed by 1.5 uM of tRNALeu(CAG) substrate and SAM addition and measured after 45 mins by MTase-Glo assay
Outline: (§2)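 MTase-Glo luminescence assay. 8 nM TrmD preincubated 15 min at ambient temperature with serially diluted inhibitor (0–500 μM) in 50 mM Tris-HCl pH 8.0, 80 mM NaCl, 1 mM MgCl2, 0.5 mM DTT, 0.01% Triton X-100. Reaction with 2 μM SAM and tRNALeu(CAG), 45 min at 37 °C. Detection 30 min in the dark, SAH read against a standard curve. IC50 by nonlinear regression. Two independent experiments in duplicate.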

[4] = target: T2, tRNA (guanine-N(1)-)-methyltransferase (Pseudomonas aeruginosa (strain ATCC 15692 / DSM 22644 / CIP 104116 / JCM14847 / LMG 12228 / 1C / PRS 101 / PAO1), UniProt Q9HXQ1); experiment: as §1, with “production” for “production up to 50 uM”; outline: as §2
T2 sequence (Q9HXQ1 whole entry): T1 sequence (whole entry)

[5] = test system: Staphylococcus aureus; experiment: Antibacterial activity against methicillin-resistant Staphylococcus aureus ATCC 43300 at 100 uM incubated for 24 hrs; type: functional, organism-based
Outline: (§3)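 Single-concentration growth screen: 100 μM test compound with log-phase bacteria at about 5×10^5 cells/mL. Incubation 24 h at 37 °C. Growth read by OD600 and given as percent of untreated control. MRSA was grown in cation-adjusted Mueller–Hinton broth. M. smegmatis was grown in complete Middlebrook 7H9. Ampicillin and kanamycin served as positive controls.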

[6] = test system: Enterococcus faecalis; experiment: Antibacterial activity against Enterococcus faecalis ATCC 51299 at 100 uM incubated for 24 hrs; type: functional, organism-based
Outline: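 Single-concentration screen in brain heart infusion broth. Log-phase cells at ~5×10^5 cells/mL were grown with 100 μM compound for 24 h at 37 °C. Growth was read as OD600 and expressed as a percentage of untreated wells. DMSO and blank controls were included.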

[7] = test system: Streptococcus pneumoniae; experiment: Antibacterial activity against Streptococcus pneumoniae ATCC 49619 at 100 uM incubated for 24 hrs; type: functional, organism-based
Outline: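 Single 100 μM screen in MH medium with 3% defibrinated sheep blood at 37 °C under 5% CO2, ~5×10^5 cells/mL, 24 h.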

[8] = test system: Mycolicibacterium smegmatis; experiment: Antibacterial activity against Mycolicibacterium smegmatis MC2 155 at 100 uM incubated for 24 hrs; type: functional, organism-based; outline: as §3
[9] = test system: Mycobacterium tuberculosis; experiment: Antibacterial activity against Mycobacterium tuberculosis ATCC 27294 at 100 uM incubated for 7 days; type: functional, organism-based
[10] = test system: Pseudomonas aeruginosa; experiment: Antibacterial activity against Pseudomonas aeruginosa PA14 incubated for 24 hrs by serial broth microdilution method; type: functional, organism-based
Outline: (§4)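 Log-phase cultures from four colonies grown overnight at 37 °C, inoculated at ~5×10^5 cells/mL in cation-adjusted Mueller–Hinton broth with serially diluted compound. Grown 24 h at 37 °C, then OD600 read. MIC50/MIC90 are the concentrations giving 50%/90% growth inhibition relative to drug-free controls. Two independent experiments in duplicate.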

[11] = test system: Acinetobacter baumannii; experiment: Antibacterial activity against Acinetobacter baumannii ATCC 17961 incubated for 24 hrs by serial broth microdilution method; type: functional; outline: as §4
[12] = test system: Klebsiella pneumoniae; experiment: Antibacterial activity against Klebsiella pneumoniae ATCC 13883 incubated for 24 hrs by serial broth microdilution method; type: functional, organism-based; outline: as §4
[13] = test system: Salmonella enteritidis; experiment: Antibacterial activity against Salmonella enteritidis ATCC 13076 incubated for 24 hrs by serial broth microdilution method; type: functional; conditions: Salmonella enterica subsp. enterica serovar Enteritidis; outline: as §4
[14] = test system: Escherichia coli; experiment: Antibacterial activity against Escherichia coli BW25113 incubated for 24 hrs by serial broth microdilution method; type: functional, organism-based; outline: as §4
[15] = test system: Staphylococcus aureus; experiment: Antibacterial activity against methicillin-resistant Staphylococcus aureus ATCC 43300 incubated for 24 hrs by serial broth microdilution method; type: functional
Outline: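 Growth read by OD600. MRSA in cation-adjusted Mueller–Hinton broth, M. smegmatis in complete 7H9. MIC50 and MIC90 are 50% and 90% growth inhibition versus drug-free controls. Two independent experiments, each in duplicate.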

[16] = test system: Enterococcus faecalis; experiment: Antibacterial activity against Enterococcus faecalis ATCC 51299 incubated for 24 hrs by serial broth microdilution method; type: functional, organism-based
Outline: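 Broth microdilution in brain heart infusion broth, ~5×10^5 cells/mL log-phase inoculum, serial compound dilutions, 24 h at 37 °C, OD600 read-out. MIC50/MIC90 are the concentrations giving 50%/90% growth inhibition relative to drug-free controls. Two independent experiments in duplicate.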

[17] = test system: Streptococcus pneumoniae; experiment: Antibacterial activity against Streptococcus pneumoniae ATCC 49619 incubated for 24 hrs by serial broth microdilution method; type: functional
Outline: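 Cultured in MH medium plus 3% defibrinated sheep blood at 37 °C, 5% CO2. Log-phase inoculum ~5×10^5 cells/mL was exposed to serial compound dilutions for 24 h. MIC50/MIC90 are relative to drug-free controls. Two independent experiments in duplicate.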

Compound | ΔTm [1] | Activity [2] | inhibition [3] | IC50 [4] | Activity [5] | Activity [6] | Activity [7] | Activity [8] | Activity [9] | Activity [10] | Activity [11] | Activity [12] | Activity [13] | Activity [14] | Activity [15] | Activity [16] | Activity [17]
CCCOc1ncnc2scc(C(=O)NCc3ccc(CN4CCOCC4)cc3)c12 | 1 to 2 °C | Non-Toxic | inactive | – | – | – | – | – | – | – | – | – | – | – | – | – | –
CCCOc1ncnc2scc(C(=O)NCc3ccc(CNCc4ccccc4)cc3)c12 | 1 to 2 °C | Non-Toxic | inactive | – | – | – | – | – | – | – | – | – | – | – | – | – | –
Cl.NCCCCCCCNCc1ccc(CNC(=O)c2csc3nc[nH]c(=O)c23)cc1 | – | Non-Toxic | – | 140 nM | inactive | inactive | inactive | inactive | inactive | inactive | inactive | inactive | inactive | inactive | inactive | inactive | inactive
